Measurements as given in ChEMBL document CHEMBL3045648, “Proapoptotic effects of novel pentabromobenzylisothioureas in human leukemia cell lines” (2012).
Activity calls are given as the source filed them. The calls are words filed in the database; no cut-off is given here.

Key:
K562 [1] = assay: Induction of apoptosis in Homo sapiens (human) K562 cells assessed as mitochondrial membrane depolarization at 10 uM after 48 hr by JC-1 staining based flow cytometric analysis (reference value: 6.1 +/- 0.9%); assay type: functional
K562 [2] = assay: Induction of apoptosis in Homo sapiens (human) K562 cells assessed as PARP cleavage at 10 uM after 48 hr by FITC conjugated antiPARP-staining based flow cytometric analysis; assay type: functional, cell-based
Summary of the method: (§1)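 Cells in RPMI-1640 with 10% heat-inactivated FBS, seeded at 2.5 × 10^5 cells/ml and treated from DMSO solution. Controls got the same solvent volume. Harvested 48 h post-treatment and washed twice in PBS. Stained with FITC anti-PARP antibody specific for the 85 kDa cleaved fragment. Flow cytometry reported fluorescence intensity, with negative (M1) and positive (M2) gates.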

K562 [3] = assay: Induction of cell cycle arrest in Homo sapiens (human) K562 cells assessed as accumulation of G1 phase cells after 48 hr by PI-staining based flow cytometric analysis; assay type: functional
Summary of the method: (§2)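 Cells treated 48 h with DMSO solvent controls, washed in cold PBS and fixed in 70% ethanol at −20°C for at least 24 h. Stained 30 min in the dark at room temperature with 50 μg/ml PI and 100 μg/ml RNase in PBS/0.1% Triton X-100. DNA content measured by flow cytometry and phase percentages modelled; mean ± SD, n ≥ 4.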

HL-60 [4] = assay: Induction of cell cycle arrest in Homo sapiens (human) HL60 cells assessed as decrease in G2/M phase cells after 48 hr by PI-staining based flow cytometric analysis; assay type: functional; summary of the method: as §2
K562 [5] = assay: Induction of cell cycle arrest in Homo sapiens (human) K562 cells assessed as decrease in G2/M phase cells after 48 hr by PI-staining based flow cytometric analysis; assay type: functional; summary of the method: as §2
K562 [6] = assay: Induction of apoptosis in Homo sapiens (human) K562 cells at 10 to 20 uM by annexinV/PI-staining based flow cytometric analysis; assay type: functional, cell-based; conditions: TDE = time-dependent effect
Summary of the method: (§3)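 Cells seeded at 2.5 × 10^5 cells/ml in RPMI-1640/10% FBS, treated 24 or 48 h, DMSO solvent controls. Rinsed twice in cold PBS and resuspended at 2 × 10^6 cells/ml in binding buffer. Labelled with annexin V-FITC and PI for 15 min at room temperature in the dark. Flow cytometry within 1 h; mean ± SD, n ≥ 4.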

HL-60 [7] = assay: Induction of apoptosis in Homo sapiens (human) HL60 cells assessed as mitochondrial membrane depolarization at 5 uM after 48 hr by JC-1 staining based flow cytometric analysis (reference value: 7.7 +/- 2.4%); assay type: functional
HL-60 [8] = assay: Induction of apoptosis in Homo sapiens (human) HL60 cells at 5 to 8 uM by annexinV/PI-staining based flow cytometric analysis; assay type: functional, cell-based; conditions: TDE = time-dependent effect; summary of the method: as §3
HL-60 [9] = assay: Induction of cell cycle arrest in Homo sapiens (human) HL60 cells assessed as cells accumulation of G1/S phase cells after 48 hr by PI-staining based flow cytometric analysis; assay type: functional; summary of the method: as §2
HL-60 [10] = assay: Induction of apoptosis in Homo sapiens (human) HL60 cells from 24 to 48 hr by annexinV/PI-staining based flow cytometric analysis; assay type: functional, cell-based; summary of the method: as §3
HL-60 [11] = assay: Induction of cell cycle arrest in Homo sapiens (human) HL60 cells assessed as accumulation of G1 phase cells after 48 hr by PI-staining based flow cytometric analysis; assay type: functional; summary of the method: as §2
K562 [12] = assay: Induction of cell cycle arrest in Homo sapiens (human) K562 cells assessed as cells accumulation of G1/S phase cells after 48 hr by PI-staining based flow cytometric analysis; assay type: functional; summary of the method: as §2
K562 [13] = assay: Induction of apoptosis in Homo sapiens (human) K562 cells from 24 to 48 hr by annexinV/PI-staining based flow cytometric analysis; assay type: functional, cell-based; summary of the method: as §3
K562 [14] = assay: Induction of cell cycle arrest in Homo sapiens (human) K562 cells assessed as G1 phase cells at 20 uM after 48 hr by PI-staining based flow cytometric analysis (reference value: 37.6 +/- 3.2 %); assay type: functional; summary of the method: as §2
HL-60 [15] = assay: Induction of apoptosis in Homo sapiens (human) HL60 cells assessed as PARP cleavage at 8 uM after 48 hr by FITC conjugated antiPARP-staining based flow cytometric analysis; assay type: functional, cell-based; summary of the method: as §1
K562 [16] = assay: Induction of cell cycle arrest in Homo sapiens (human) K562 cells assessed as S phase cells at 20 uM after 48 hr by PI-staining based flow cytometric analysis (reference value: 43.3 +/- 3.4%); assay type: functional; summary of the method: as §2
K562 [17] = assay: Induction of cell cycle arrest in Homo sapiens (human) K562 cells assessed as S phase cells at 10 uM after 48 hr by PI-staining based flow cytometric analysis (reference value: 43.3 +/- 3.4%); assay type: functional; summary of the method: as §2
K562 [18] = assay: Induction of cell cycle arrest in Homo sapiens (human) K562 cells assessed as G2/M phase cells at 10 uM after 48 hr by PI-staining based flow cytometric analysis (reference value: 19.1 +/- 3.9%); assay type: functional; summary of the method: as §2
K562 [19] = assay: Induction of cell cycle arrest in Homo sapiens (human) K562 cells assessed as G2/M phase cells at 20 uM after 48 hr by PI-staining based flow cytometric analysis (reference value: 19.1 +/- 3.9%); assay type: functional; summary of the method: as §2
HL-60 [20] = assay: Induction of apoptosis in Homo sapiens (human) HL60 cells assessed as apoptotic nuclei at 8 uM after 48 hr by DAPI/sulforhodamine 101-stainihng based fluorescence micrscopic analysis; assay type: functional, cell-based
Summary of the method: (§4)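 Exponentially growing cells seeded at 2.5 × 10^5 cells/ml, exposed 48 h, DMSO solvent controls. Washed in cold PBS and fixed in 70% ethanol at −20°C for at least 24 h. Stained with 1.0 μg/ml DAPI plus 20 μg/ml sulforhodamine 101. Nuclear morphology scored by fluorescence microscopy.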

HL-60 [21] = assay: Induction of apoptosis in Homo sapiens (human) HL60 cells assessed as concentrated chromatin at 8 uM after 48 hr by DAPI/sulforhodamine 101-stainihng based fluorescence micrscopic analysis; assay type: functional, cell-based; summary of the method: as §4
K562 [22] = assay: Induction of cell cycle arrest in Homo sapiens (human) K562 cells assessed as G1 phase cells at 10 uM after 48 hr by PI-staining based flow cytometric analysis (reference value: 37.6 +/- 3.2 %); assay type: functional; summary of the method: as §2

SMILES | Activity (K562 [1]) | Activity (K562 [3]) | Activity (HL-60 [4]) | Activity (K562 [5]) | Activity (K562 [6]) | Activity (HL-60 [7]) | Activity (HL-60 [8]) | Activity (HL-60 [9]) | Activity (HL-60 [10]) | Activity (HL-60 [11]) | Activity (K562 [12]) | Activity (K562 [13]) | other results
Br.CNC(=N)SCc1c(Br)c(Br)c(Br)c(Br)c1Br | 81.8% | Dose-dependent effect | Dose-dependent effect | Dose-dependent effect | tde | 24.4% | tde | Dose-dependent effect | Dose-dependent effect | Dose-dependent effect | Dose-dependent effect | Dose-dependent effect | Activity (K562 [2]): Active
Br.C/N=C(/NC)SCc1c(Br)c(Br)c(Br)c(Br)c1Br | 77.7% | Dose-dependent effect | Dose-dependent effect | Dose-dependent effect | tde | 93.1% | tde | Dose-dependent effect | Dose-dependent effect | Dose-dependent effect | Dose-dependent effect | Dose-dependent effect | Activity (K562 [14]): 55%; Activity (HL-60 [15]): Active; Activity (K562 [16]): 42.5%; Activity (K562 [17]): 35.5%; Activity (K562 [18]): 9%; Activity (K562 [19]): 2.5%; Activity (HL-60 [20]): Active; Activity (HL-60 [21]): Active; Activity (K562 [22]): 55.5%
Br.N=C(N)SCc1c(Br)c(Br)c(Br)c(Br)c1Br | 63.8% | Dose-dependent effect | Dose-dependent effect | Dose-dependent effect | tde | 21.9% | tde | Dose-dependent effect | Dose-dependent effect | Dose-dependent effect | Dose-dependent effect | Dose-dependent effect | –
Br.CCNC(=N)SCc1c(Br)c(Br)c(Br)c(Br)c1Br | 62.2% | Dose-dependent effect | Dose-dependent effect | Dose-dependent effect | tde | 30.1% | tde | Dose-dependent effect | Dose-dependent effect | Dose-dependent effect | Dose-dependent effect | Dose-dependent effect | –
Br.C=CCNC(=N)SCc1c(Br)c(Br)c(Br)c(Br)c1Br | 60% | Dose-dependent effect | Dose-dependent effect | Dose-dependent effect | tde | 12.8% | tde | Dose-dependent effect | Dose-dependent effect | Dose-dependent effect | Dose-dependent effect | Dose-dependent effect | –
